As usually defined, the apparent Kd is the concentration giving half-maximal binding under the conditions of the assay.

The values that follow come from the EternaBench riboswitch data.

The data set concerns MS2 coat protein. The experiment in a line: apparent Kd, MS2 coat protein; higher = weaker binding; RNA-MaP array; FMN 200 µM where present. An outline of the steps:
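Designs were transcribed by stalled E. coli RNA polymerase on Illumina sequencing-chip clusters. They were titrated with SNAP-549-labelled MS2 coat protein from 0.7 or 1.5 nM, doubling to 3 µM, in 100 mM Tris-HCl pH 7.5, 80 mM KCl, 4 mM MgCl2, BSA, DTT, yeast tRNA and Tween-20, without and then with constant ligand. The apparent Kd is the median of filtered per-cluster fits after normalisation of green signal to red-channel RNA signal and control-cluster median Fmax.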

Setting [1] is: designed as: OFF switch for flavin mononucleotide, no ligand.
The mark [2] stands for this setting: ligand present: flavin mononucleotide, designed as: OFF switch for flavin mononucleotide.
[3] abbreviates: designed as: ON switch for flavin mononucleotide, no ligand.
Where [4] appears, read: ligand present: flavin mononucleotide, designed as: ON switch for flavin mononucleotide.

For the sequence “AGUGUUUCGUUGUGACCCAUUCACAUGAGGAUCACCCAUGUAGAGGAUAUAGGUCACCACGGUUCCUAGAAGGCUGCAGGUGUG”, the “apparent Kd” value reads like this: under setting [1], 5.71 nM; under setting [2], 7.3 nM.
On to “GCGUGACAUGAGGAUCACCCAUGUGAGGAUAUCUGGACACUCUUUAUUUUAGAUGUCCAGAGAAGGCACAUGCU”, for which the “apparent Kd” value was determined as 238 nM under setting [1] and 126 nM under setting [2].
As to “CCACGUCACAUCUACAUGAGGAUCACCCAUGUCAAAAGACAUGAGGAUAUGCUACCUAAUUGGUAGCAGAAGGCAUGGACGUGG”, the “apparent Kd” value came to 982 nM under setting [3] and 64.4 nM under setting [4].
With “GCAUCCAAUGUGAGGAUAUACCUCUGGAUACAUAGGUAGAAGGCACAUGAGGAUCACCCAUGUUCCUAGGAUGC”, the “apparent Kd” value is, setting by setting: under setting [1], 44.6 nM; under setting [2], 222 nM.
With “ACUACGUUAGCGAUAUGAUCGAGAGAUCAUGUCGCUAUAUUUAGAAGGACAUGAGGAUCACCCAUGUAGGAUAUGGGUCGUGGA”, the “apparent Kd” value reads like this: under setting [3], 158 nM; under setting [4], 35.7 nM.
On to “UUCUUGGCAGGAUAUGCUUUUUUAGACAUGAGGAUCACCCAUGUGUUUAUUUUUUUUUUUGCAGAAGGGCCUUAAU”, for which the “apparent Kd” value under setting [1] was 16.4 nM and the “apparent Kd” value under setting [2] amounted to 19.5 nM.
As for “CGGAUGUGAGGAUAUACAUGAGGAUCACCCAUGUGAGCCAGCUAGCUGACUGGCUCGUGUAGAAGGCACGUCUG”, the “apparent Kd” value is, setting by setting: under setting [1], 15.5 nM; under setting [2], 28.9 nM.
In the case of “UUGGACCUAGGAUAUACAUGAGGAUCACCCAUGUUGGCGCACGCCCACCUGGACCCGAGUAGAAGGAGGAAAAU”, the “apparent Kd” value is, setting by setting: under setting [1], 26.1 nM; under setting [2], 78.4 nM.
As for “UGUCGGAGCAGAGGAUAUUACAUGAGGAUCACCCAUGUAUGAACCAAUAGCUGGAACCAGCAAUGUAAGAAGGCUGCUCCGACA”, the “apparent Kd” value worked out at 14.2 nM under setting [1] and 160 nM under setting [2].
For the sequence “UUGGACGUCGUAGGAUAUGUAGGAUAUUCCUACAUGAGGAUCACCCAUGUUGACAUGGAAGAAGGACAGAAGGACGACGUCCAU”, the “apparent Kd” value came out at 173 nM under setting [3] and 4.59 nM under setting [4].
Regarding “UGUUGUAUUACAGGAUAUCUAGUAUUUUUAUUUAGAGAAGGGUAUUCACAUGAGGAUCACCCAUGUAUAUACGAGGAAGUUGUG”, the “apparent Kd” value under setting [3] was found to be 34.3 nM and the “apparent Kd” value under setting [4] was 38.8 nM.
Consider “ACGGCAGUCAGAGGAUAUGGUUACAUGAGGAUCACCCAUGUCAAGGGUCUAAUUAGGUAUAACUACCAGAAGGCUGAAGGCCUA”, for which the “apparent Kd” value by setting is: under setting [1], 64.5 nM; under setting [2], 102 nM.
On to “AUUAUUUAUAGUUAUUGGUAUUUUACAGAAGGUGAAAGUGUCACAUGAGGAUCACCCAUGUUCUUCAAGGAUAUGUUGUUAUAC”, for which the “apparent Kd” value is 64.2 nM under setting [3] and 11.6 nM under setting [4].
“UCCGUGGCAUCUCGCGCAUGUCCACAUGAGGAUCACCCAUGUCAGGAUAUACGGAAUGUCGUUCCGUAGAAGGGACAAGGGCUG”: the “apparent Kd” value under setting [1] was found to be 178 nM and the “apparent Kd” value under setting [2] is 69.7 nM.
On to “UUUUAACAUGAGGAUCACCCAUGUGAGGAUAUCGUUAUUUAUAUUAAUAUUAAUAAAACGAGAAGGCACAUUUU”, for which the “apparent Kd” value is, setting by setting: under setting [1], 112 nM; under setting [2], 141 nM.
As for “AACAGUAUAGGAUAUACAUGAGGAUCACCCAUGUGAGAAUUACGUGGCGUACCACGAAGUAGAAGGAUACUGGA”, the “apparent Kd” value was 38.6 nM under setting [1] and 168 nM under setting [2].
In the case of “AAACACGGACAUGAGGAUCACCCAUGUGGCGAAAGCCUUGGGAGAAGGUAUUAUGCAAAGCAUUAUAAGGAUAUUCAUACCGUG”, the “apparent Kd” value was determined as 821 nM under setting [3] and 187 nM under setting [4].
Take “AAUAACAGAGGAUAUACUGUUUUAUGUGUUUGUUAUUUUGAACAUGAGGAUCACCCAUGUAGAAGGCUGAUUAA”: the “apparent Kd” value is, setting by setting: under setting [1], 41.2 nM; under setting [2], 38.2 nM.
The corresponding values for “GGCAUAAACGAGGAUAUCGAUACGGAAACGUAUCGAGAAGGUGUAACAUGAGGAUCACCCAUGUUCCUCAAGCC” are 38.6 nM and 39.5 nM.
As for “GCACAUGAGGAUCACCCAUGUGGUCCAGAAGGCCAGAGGGCUUGCUUUUCGCAGGCCUUUCAAAUGGAGGAUAUGGAGGGUUCU”, the “apparent Kd” value came out at 207 nM under setting [3] and 42.7 nM under setting [4].
“CAGCAAAGGUAGAAGGCAGUACUGAUACAGUACUGAGGAUAUACAUGAGGAUCACCCAUGUAAAAAAGCUGGAAAUAAAUAAAA”: the “apparent Kd” value stood at 7.39 nM under setting [1] and 10 nM under setting [2].
Turning to “CCUCUACAUGAGGAUCACCCAUGUGAGGAUAUCUCGGAGCAACCACUUAAGGCGCUCCAGAGAAGGCACGUGUA”, the “apparent Kd” value runs as follows: under setting [1], 20.6 nM; under setting [2], 28.9 nM.
Take “UACAUCAAUGAAGGAUAUCUAUAUCCAACAUGAGGAUCACCCAUGUUGAGGAUCACCCAUGUAAAGGAGAAGGUUAAUAUAACU”: the “apparent Kd” value under setting [3] stood at 37.7 nM and the “apparent Kd” value under setting [4] was 29.7 nM.
Regarding “UGUAUGGACAGAGGAUAUACGGAUAGGAUCUACUAUCUUUCUCAAAUAACAUGAGGAUCACCCAUGUAGAAGGCUGUCCAUACU”, the “apparent Kd” value was 22.4 nM under setting [1] and 136 nM under setting [2].
In the case of “UGUCCUUGAGGCUCGGACGUGUCGCCAGAAGGCAAUUUCUGACAUGAGGAUCACCCAUGUCCAAUUGAGGAUAUGGCUGCGUUG”, the “apparent Kd” value reads like this: under setting [3], 17.3 nM; under setting [4], 5.56 nM.
As to “CGCUAUUAUGUAGGAUAUACAUUUUUUAUGUAUGUAGAAGGACAUGAGGAUCACCCAUGUAAAUUAAUUUUAAUUAUCUUAGCG”, the “apparent Kd” value turned out to be 16.4 nM under setting [1] and 13.3 nM under setting [2].
The corresponding values for “GCAAUCGAGGGAGGAUAUUGUGAGAUGGUGACAUGAGGAUCACCCAUGUGACGAGAAGGCCCAGUGCGCCCGCUUAACUGCUGA” are 37.4 nM and 210 nM.
“ACGGCAAUCGAAGGAUAUGGUUACAUGAGGAUCACCCAUGUCUAGGGUCUAAUUAGGUAUAAUUACCAGAAGGUCGAAGGCCUA”: the “apparent Kd” value by setting is: under setting [1], 93.7 nM; under setting [2], 122 nM.
With “GUAUGAUUAAGAGGAUAUAUACAACAUGAGGAUCACCCAUGUACCCGUGUAGUAGAAGGUUUGUUUUUAUAUAAUAAUAUAAUU”, the “apparent Kd” value worked out at 26.6 nM under setting [3] and 19.1 nM under setting [4].
As to “GCCAGGCAUGUAGGAUAUCCAUUGCGUCGCGUUGGAGAAGGGCAGCACACAUGAGGAUCACCCAUGUGGUCACCCAUGUAGUGU”, the “apparent Kd” value amounted to 612 nM under setting [1] and 594 nM under setting [2].
On the same counts, the results for “UAUGUAUUCGUAGGAUAUCCGUCGAGACCGUGUGGAGAAGGACGAACAUGAGGAUCACCCAUGUAUCAUGGUGUAGACAAUUUU” are 47.4 nM and 186 nM.
On to “GUGCGGUCAGGAUAUGCAUGGCGGGACUUGCGUCGUGGCGUGGAGAAGGGACAUGAGGAUCACCCAUGUGGAGC”, for which the “apparent Kd” value by setting is: under setting [1], 51.4 nM; under setting [2], 54.2 nM.
Consider “AAUAACAGAGGAUAUACUGUUUUAUGUGUUUGUUGUUUUAAACAUGAGGAUCACCCAUGUAGAAGGCUGAAUGA”, for which the “apparent Kd” value under setting [1] is 26.5 nM and the “apparent Kd” value under setting [2] stood at 25.2 nM.
On the same counts, the results for “GUCGAGUGAGGAUAUGGUGAGUAGUGCCAGAGCGCUGCUCACCAGAAGGCACAUGAGGAUCACCCAUGUAUGUC” are 12.9 nM and 20.8 nM.
“UACAGACAUGAGGAUCACCCAUGUAAGGAUAUCGGUACUGAUGGUAUAAUCUACUCAGCGAGAAGGUACAGUGU”: the “apparent Kd” value was 33.6 nM under setting [1] and 33.2 nM under setting [2].
In the case of “ACAUGAGGAUGAGGAUAUUCAUACAUGAGGAUAGAAGAAGGCAUACAUGAGGAUCACCCAUGUAUACACAUGAGGAUCGCCCAU”, the “apparent Kd” value turned out to be 37.1 nM under setting [1] and 47.3 nM under setting [2].
With “GGUGGACAUGAGGAUCACCCAUGUGAGGAUAUCGGCUGUCUACUCGCUGACGGCUGCUCGAGAAGGCGCAUUGU”, the “apparent Kd” value under setting [1] came to 45.4 nM and the “apparent Kd” value under setting [2] worked out at 61.5 nM.
For the sequence “UAAAUGUGAGGAUAUUCGUAGUACUCGGAGACGAGUAUUACGGAGAAGGCACAUGAGGAUCACCCAUGUUCCUU”, the “apparent Kd” value under setting [1] is 21.3 nM and the “apparent Kd” value under setting [2] was found to be 188 nM.
“AGCUGGUGACAGCAAGAAAGUUCACAUGAGGAUCACCCAUGUAGAAGGCUGUACGGUUACCGUACAGAGGAUAUACAUAGAAAG”: the “apparent Kd” value turned out to be 19.9 nM under setting [1] and 31.5 nM under setting [2].
Regarding “AGAUGGUAUAUAGGAUAUCAUGUGCAAACAUGAGGAUCACCCAUGUAGAAACGUCAGUUUAAUAAUGAGAAGGAUAUACCAUCU”, the “apparent Kd” value under setting [3] turned out to be 31.9 nM and the “apparent Kd” value under setting [4] came to 11.5 nM.
Regarding “UUAAUUAAUUAAUUAUACAUGAGGAUCACCCAUGUAAGUGAUCAGGAUAUCAGCUCGAUUAGAGCUGAGAAGGGAUCCAUGUAA”, the “apparent Kd” value under setting [3] turned out to be 109 nM and the “apparent Kd” value under setting [4] stood at 81.3 nM.
“GAACGUAAAGAGAAGGGCUACUGGUUGAAACCUGCGGCCUCUGGAACAUGAGGAUCACCCAUGUAGCAGGAUAUCUUUGCAUUA”: the “apparent Kd” value under setting [1] is 146 nM and the “apparent Kd” value under setting [2] came out at 18.9 nM.
With “UUUCCGCGAGGAUAUGCGGGUUGUGCUUUUCAUUUCUUAUAACAUGAGGAUCACCCAUGUAGAAGGUGCUUCUU”, the “apparent Kd” value stood at 151 nM under setting [1] and 144 nM under setting [2].
With “UGCUACGUUUCGUAGCAGUGUCAUCGAGAAGGCCCUGACAUGAGGAUCACCCAUGUUGUUACAUGGGAGGAUAUCGAUGAUACC”, the “apparent Kd” value was found to be 11.8 nM under setting [3] and 5.25 nM under setting [4].
With “UCAACCAGCGCCAGUUGAACAUGAGGAUCACCCAUGUACUCCAGAAGGCCGCCCAAGAACGGAGUGGAGGAUAUGGAGGUUCUC”, the “apparent Kd” value runs as follows: under setting [3], 28.5 nM; under setting [4], 18.4 nM.
Regarding “UUUUACAUAGGAUAUAGUUGCUUUUACAUGAGGAUCACCCAUGUCUCUCCUCUCUCUCUUCUAGAAGGAUGUUUCU”, the “apparent Kd” value under setting [1] came out at 54.7 nM and the “apparent Kd” value under setting [2] is 46.5 nM.
On to “UUAAUAAUACAAGGAUAUCUAUUGUUCUUAAGACAUACAUGAGGAUCACCCAUGUUAAUAUAUAUAGAGAAGGUGUAUUUUCAG”, for which the “apparent Kd” value was 27.2 nM under setting [3] and 20 nM under setting [4].
Take “UUGAUUUUGUAAGGAUAUACUCUGUGAUGAAGAGUAGAAGGUACUUACAUGAGGAUCACCCAUGUUUAACGAGAUACUAAUCGU”: the “apparent Kd” value under setting [3] is 62.8 nM and the “apparent Kd” value under setting [4] stood at 31.3 nM.
